# Assay results: ChEMBL document CHEMBL1148427, “Diastereoselective synthesis and configuration-dependent activity of (3-substituted-cycloalkyl)glycine pyrrolidides and thiazolidides as dipeptidyl peptidase IV inhibitors” (Bioorg Med Chem Lett, 2004)
# pIC50: −log10 of the molar value.
# Legend:
# Dipeptidyl peptidase 2 = Dipeptidyl peptidase 2 (Homo sapiens, UniProt Q9UHL4); test: Inhibitory activity against human quiescent cell proline dipeptidase
# Dipeptidyl peptidase 4 = Dipeptidyl peptidase 4 (Homo sapiens, UniProt P27487); test: Inhibitory activity against human recombinant Dipeptidylpeptidase IV
# Procedure, shortened: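 Human recombinant enzyme run in a fluorometric assay with Gly-Pro-AMC as substrate. Cleavage releases fluorescent 7-amino-4-methylcoumarin, which is read to give IC50 values.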
# [1] = Inhibitory activity against human aminopeptidase P
# Prolyl endopeptidase [2] = target: T1, Prolyl endopeptidase (Homo sapiens, UniProt P48147); test: Inhibitory activity against human prolylendopeptidase
# T1 sequence (P48147 whole entry): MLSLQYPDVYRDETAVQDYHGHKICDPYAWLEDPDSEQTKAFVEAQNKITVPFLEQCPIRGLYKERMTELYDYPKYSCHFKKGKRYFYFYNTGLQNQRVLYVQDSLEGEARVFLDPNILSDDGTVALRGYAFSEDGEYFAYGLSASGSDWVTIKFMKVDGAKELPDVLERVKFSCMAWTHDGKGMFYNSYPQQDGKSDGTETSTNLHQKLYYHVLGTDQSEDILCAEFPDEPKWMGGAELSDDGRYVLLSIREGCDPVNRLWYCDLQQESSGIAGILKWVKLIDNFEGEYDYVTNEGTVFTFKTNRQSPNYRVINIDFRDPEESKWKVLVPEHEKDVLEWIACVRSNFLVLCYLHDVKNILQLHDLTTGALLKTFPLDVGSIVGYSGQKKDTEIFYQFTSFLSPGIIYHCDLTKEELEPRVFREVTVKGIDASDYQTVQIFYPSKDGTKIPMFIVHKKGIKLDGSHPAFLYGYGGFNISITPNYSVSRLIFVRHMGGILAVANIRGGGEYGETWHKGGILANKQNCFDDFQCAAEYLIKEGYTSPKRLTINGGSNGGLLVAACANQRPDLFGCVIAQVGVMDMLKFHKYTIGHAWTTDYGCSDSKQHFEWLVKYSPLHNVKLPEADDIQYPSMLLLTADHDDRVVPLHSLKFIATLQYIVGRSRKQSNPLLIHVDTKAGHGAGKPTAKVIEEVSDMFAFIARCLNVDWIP
# Prolyl endopeptidase [3] = target: T1, Prolyl endopeptidase; test: Inhibitory activity against human prolyl endopeptidase
# Sequence of Dipeptidyl peptidase 4 (P27487 whole entry): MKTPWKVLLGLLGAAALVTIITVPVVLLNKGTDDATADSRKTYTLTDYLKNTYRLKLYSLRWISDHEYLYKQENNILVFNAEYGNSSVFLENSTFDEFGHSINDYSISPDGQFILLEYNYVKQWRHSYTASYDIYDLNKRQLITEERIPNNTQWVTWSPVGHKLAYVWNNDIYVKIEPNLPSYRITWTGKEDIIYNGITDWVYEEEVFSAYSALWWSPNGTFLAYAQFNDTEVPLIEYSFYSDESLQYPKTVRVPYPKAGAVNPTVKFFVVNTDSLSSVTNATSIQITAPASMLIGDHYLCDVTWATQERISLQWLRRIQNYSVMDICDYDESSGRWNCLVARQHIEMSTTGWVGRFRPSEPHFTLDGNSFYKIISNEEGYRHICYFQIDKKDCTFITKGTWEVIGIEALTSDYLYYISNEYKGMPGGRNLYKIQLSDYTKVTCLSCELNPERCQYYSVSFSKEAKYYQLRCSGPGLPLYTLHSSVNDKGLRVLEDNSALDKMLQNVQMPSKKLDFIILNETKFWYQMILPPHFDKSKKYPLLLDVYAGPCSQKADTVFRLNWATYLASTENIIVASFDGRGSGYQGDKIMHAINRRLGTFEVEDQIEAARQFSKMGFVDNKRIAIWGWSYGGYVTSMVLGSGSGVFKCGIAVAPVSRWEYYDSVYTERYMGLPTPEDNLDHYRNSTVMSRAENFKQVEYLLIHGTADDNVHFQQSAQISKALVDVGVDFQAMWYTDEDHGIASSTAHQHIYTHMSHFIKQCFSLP
pIC50 (Dipeptidyl peptidase 2),pIC50 (Dipeptidyl peptidase 4),pIC50 [1],pIC50 (Prolyl endopeptidase [2]),pIC50 (Prolyl endopeptidase [3]),SMILES
7.28,6.96,< 4.00,–,–,CN(C)S(=O)(=O)c1ccc(S(=O)(=O)N[C@H]2CC[C@H]([C@H](N)C(=O)N3CCCC3)C2)cc1
4.92,7.14,< 4.00,–,–,N[C@H](C(=O)N1CCCC1)[C@H]1CC[C@H](NS(=O)(=O)c2ccc(C(=O)O)cc2)C1
7.66,7.08,< 4.00,–,–,N[C@H](C(=O)N1CCCC1)[C@H]1CC[C@H](NS(=O)(=O)c2ccc(S(N)(=O)=O)cc2)C1
–,–,< 4.00,–,–,COC1=N[C@H](C(C)C)C(OC)=N[C@H]1[C@H]1CCCC(O)C1 (stereo not given in full)
–,–,< 4.00,–,–,COC1=N[C@H](C(C)C)C(OC)=N[C@H]1[C@H]1CC[C@H](O)C1
6.57,6.96,< 4.00,–,–,N[C@H](C(=O)N1CCCC1)[C@H]1CC[C@@H](NC(=O)Nc2cccc3ccccc23)C1
6.96,6.66,< 4.00,–,–,N[C@H](C(=O)N1CCCC1)[C@H]1CC[C@H](NS(=O)(=O)c2ccc(S(=O)(=O)C(F)(F)F)cc2)C1
6.62,7.33,< 4.00,5.85,–,N[C@H](C(=O)N1CCSC1)[C@H]1CC[C@H](NC(=O)c2cccc3ccccc23)C1
5.60,6.74,< 4.00,< 4.00,–,COc1ccc(NC(=O)O[C@@H]2CCC[C@H]([C@H](N)C(=O)N3CCCC3)C2)cc1
6.38,6.96,< 4.00,4.57,–,N[C@H](C(=O)N1CCCC1)[C@H]1CCC[C@@H](OC(=O)Nc2ccc(I)cc2)C1
6.20,5.96,< 4.00,–,–,COc1ccc(NC(=O)O[C@@H]2CC[C@H]([C@H](N)C(=O)N3CCCC3)C2)cc1
–,–,< 4.00,–,–,O=C(N[C@H](C(=O)N1CCCC1)[C@@H]1CC[C@H](O)C1)OCc1ccccc1
4.72,6.89,< 4.00,< 4.00,–,CS(=O)(=O)c1ccc(S(=O)(=O)N[C@H]2CC[C@H]([C@H](N)C(=O)N3CCCC3)C2)cc1
6.37,7.03,< 4.00,–,–,N[C@H](C(=O)N1CCCC1)[C@@H]1CC[C@@H](NC(=O)Nc2cccc3ccccc23)C1
–,–,< 4.00,–,–,COC(=O)[C@@H](NC(=O)OCc1ccccc1)[C@@H]1CC[C@H](O)C1
–,–,< 4.00,–,–,COC1=N[C@H](C(C)C)C(OC)=NC1
5.70,7.02,< 4.00,< 4.00,–,CS(=O)(=O)NCCS(=O)(=O)N[C@H]1CC[C@H]([C@H](N)C(=O)N2CCCC2)C1
–,–,< 4.00,–,–,O=C(N[C@H](C(=O)N1CCCC1)[C@@H]1CC[C@@H](O)C1)OCc1ccccc1
–,–,< 4.00,–,–,O=C(N[C@H](C(=O)N1CCCC1)[C@@H]1CC[C@@H](OC(=O)c2ccc([N+](=O)[O-])cc2)C1)OCc1ccccc1
6.80,6.18,< 4.00,–,–,N[C@H](C(=O)N1CCCC1)[C@H]1CC[C@@H](OC(=O)Nc2ccc(I)cc2)C1
6.59,6.74,< 4.00,–,–,N[C@H](C(=O)N1CCCC1)[C@H]1CC[C@H](OC(=O)Nc2ccc(I)cc2)C1
5.85,6.57,< 4.00,–,–,COc1ccc(NC(=O)O[C@H]2CC[C@H]([C@H](N)C(=O)N3CCCC3)C2)cc1
5.77,6.77,< 4.00,< 4.00,–,N[C@H](C(=O)N1CCCC1)[C@@H]1CC[C@@H](NS(=O)(=O)c2ccc(OC(F)(F)F)cc2)C1
5.89,6.36,< 4.00,–,–,N[C@H](C(=O)N1CCCC1)[C@@H]1CC[C@H](NC(=O)Nc2cccc3ccccc23)C1
6.00,6.64,< 4.00,–,–,N[C@H](C(=O)N1CCCC1)[C@H]1CC[C@@H](NC(=O)c2cccc3ccccc23)C1
7.85,6.55,< 4.00,–,–,N[C@H](C(=O)N1CCSC1)[C@H]1CC[C@@H](OC(=O)Nc2ccc(Cl)c(Cl)c2)C1
6.60,6.17,< 4.00,–,–,N[C@H](C(=O)N1CCCC1)[C@@H]1CC[C@H](OC(=O)Nc2ccc(I)cc2)C1
5.40,6.38,< 4.00,< 4.00,–,CS(=O)(=O)c1ccc(S(=O)(=O)N[C@H]2CC[C@@H]([C@H](N)C(=O)N3CCCC3)C2)cc1

pIC50 (Dipeptidyl peptidase 2),pIC50 (Dipeptidyl peptidase 4),pIC50 [1],pIC50 (Prolyl endopeptidase [2]),pIC50 (Prolyl endopeptidase [3]),SMILES
6.36,6.38,< 4.00,–,–,COc1ccc(NC(=O)O[C@H]2CCC[C@H]([C@H](N)C(=O)N3CCSC3)C2)cc1
5.80,7.89,< 4.00,< 4.00,–,CS(=O)(=O)c1ccc(S(=O)(=O)N[C@@H]2CC[C@@H]([C@H](N)C(=O)N3CCCC3)C2)cc1
6.06,5.41,< 4.00,–,–,N[C@H](C(=O)N1CCCC1)[C@H]1CC[C@@H](OC(=O)Nc2ccccc2-c2ccccc2)C1
4.68,7.15,< 4.00,–,< 4.00,CS(=O)(=O)NCCS(=O)(=O)N[C@@H]1CC[C@@H]([C@H](N)C(=O)N2CCCC2)C1
5.51,6.60,< 4.00,–,–,N[C@H](C(=O)N1CCCC1)[C@@H]1CC[C@H](NS(=O)(=O)c2ccc(S(N)(=O)=O)cc2)C1
–,–,< 4.00,–,–,COC(=O)[C@H](NC(=O)OC(C)(C)C)[C@H]1CC[C@@H](O)C1
6.66,7.08,< 4.00,–,–,COc1ccc(NC(=O)O[C@@H]2CCC[C@H]([C@H](N)C(=O)N3CCSC3)C2)cc1
6.96,6.48,< 4.00,< 4.00,–,N[C@H](C(=O)N1CCCC1)[C@H]1CCC[C@H](OC(=O)Nc2ccc(I)cc2)C1
6.09,6.96,< 4.00,–,–,N[C@H](C(=O)N1CCCC1)[C@@H]1CC[C@@H](OC(=O)Nc2ccc(I)cc2)C1
6.96,5.77,< 4.00,–,–,N[C@@H](C(=O)N1CCSC1)[C@H]1CC[C@@H](OC(=O)Nc2cccc3ccccc23)C1
–,–,< 4.00,–,–,COC(=O)[C@H](NC(=O)OCc1ccccc1)[C@@H]1CC[C@H](O)C1
7.37,6.62,< 4.00,–,–,COc1ccc(NC(=O)O[C@@H]2CC[C@H]([C@H](N)C(=O)N3CCSC3)C2)cc1
–,–,< 4.00,–,–,COC1=N[C@H](C(C)C)C(OC)=N[C@H]1[C@H]1CC[C@@H](O)C1
6.27,5.92,< 4.00,< 4.00,–,N[C@@H](C(=O)N1CCSC1)[C@H]1CC[C@@H](OC(=O)Nc2cccc(F)c2)C1
–,–,< 4.00,–,–,COC1=N[C@H](C(C)C)C(OC)=N[C@H]1[C@H]1CCC(=O)C1
7.12,6.68,< 4.00,< 4.00,–,N[C@H](C(=O)N1CCSC1)[C@H]1CC[C@@H](OC(=O)Nc2cccc(F)c2)C1
5.64,7.34,< 4.00,–,–,N[C@H](C(=O)N1CCCC1)[C@@H]1CC[C@@H](NS(=O)(=O)c2ccc(S(N)(=O)=O)cc2)C1
5.30,6.96,< 4.00,–,–,N[C@H](C(=O)N1CCCC1)[C@@H]1CC[C@@H](NS(=O)(=O)c2ccc(C(=O)O)cc2)C1
–,–,< 4.00,–,–,COC1=N[C@H]([C@@H]2CC[C@H](O)C2)C(OC)=N[C@H]1C(C)C
7.59,7.37,< 4.00,5.68,–,N[C@H](C(=O)N1CCSC1)[C@H]1CC[C@H](NC(=O)Nc2cccc3ccccc23)C1
–,–,< 4.00,–,–,COC(=O)[C@@H](NC(=O)OC(C)(C)C)[C@H]1CC[C@@H](O)C1
6.12,6.26,< 4.00,< 4.00,–,N[C@H](C(=O)N1CCCC1)[C@H]1CC[C@@H](NS(=O)(=O)c2ccc(OC(F)(F)F)cc2)C1
4.34,6.08,< 4.00,< 4.00,–,N[C@H](C(=O)N1CCCC1)[C@H]1CC[C@H](O)C1
–,–,< 4.00,–,–,COC1=N[C@@H](C(C)C)C(OC)=NC1
4.40,6.54,< 4.00,< 4.00,–,N[C@H](C(=O)N1CCCC1)[C@H]1CCC[C@H](O)C1
6.00,6.82,< 4.00,< 4.00,–,CS(=O)(=O)c1ccccc1S(=O)(=O)N[C@H]1CC[C@H]([C@H](N)C(=O)N2CCCC2)C1
6.11,6.32,< 4.00,< 4.00,–,COc1ccc(NC(=O)O[C@H]2CCC[C@H]([C@H](N)C(=O)N3CCCC3)C2)cc1
